A selection: hits, their analogues and other compounds. The true share with any hit is near 1.6%.
RBBP9 inhibitor: human RBBP9 inhibitors, primary screen, biochemical, fluorescence polarization, FP-Rh probe, HTS; 220,000 compounds, 0.2% hits; recombinant RBBP9; inhibition, % at 7.94 µM; Serine hydrolase RBBP9 (Homo sapiens), O75884;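 active = inhibition above the campaign mean of all tested compounds plus 3 SD, cut at about 14% in these data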;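 also: plate controls were DMSO wells with RBBP9 for no effect and wells lacking RBBP9 protein for full effect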
Target sequence (O75884 whole entry, looked up): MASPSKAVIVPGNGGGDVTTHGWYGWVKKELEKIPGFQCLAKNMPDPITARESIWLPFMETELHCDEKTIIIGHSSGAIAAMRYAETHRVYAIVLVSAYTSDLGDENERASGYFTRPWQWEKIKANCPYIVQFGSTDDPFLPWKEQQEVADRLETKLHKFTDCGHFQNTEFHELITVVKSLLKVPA
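System: RBBP9 protein / Buffer or medium: Tris/NaCl buffer pH 8.0 with 0.1% Pluronic / Probe or stimulus: Serine-hydrolase probe FP-Rh, 375 nM pre-mixing / Dosing: 7.94 µM single dose, 0.794% DMSO / Times: enzyme-compound preincubation 30 min, then probe labeling 45 min, 25 °C / Technique: fluorescence polarization (mP), excitation 525 nm, emission 598 nm / Replication: singlicate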
SDO1 yeast rescue: growth rescue of sdo1-depleted yeast, primary screen, S. cerevisiae, bone marrow failure model | S. cerevisiae sdo1-depleted JHY4D growth rescue, OD600 30 h; stronger effect = higher value; pdr5 snq2 efflux-pump mutant strain | z-score at 10 µM | 140,000 compounds, 0.21% hits;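 active = z-score above 3 at both the 24 hr and the 30 hr optical density reads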;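 also: z-score against mean and SD of all compound wells on the same plate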
Yeast life ext: compounds extending yeast replicative lifespan, primary screen, S. cerevisiae, OD615 | 130,000 compounds, 0.68% hits | S. cerevisiae growth with nicotinamide; deaD strain in restrictive glucose medium | AID 775, 2007 | inhibition of the nicotinamide effect, % at 10 µM;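 active = inhibition above a set limit, placed 3 SD over the median of all compounds, cut at about 26% in these data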;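 also: 0% = nicotinamide-treated wells and 100% = cells grown without nicotinamide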
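assay system = DeaD-strain S. cerevisiae | buffer or medium = restrictive glucose medium | reagent = 1.5 mM nicotinamide | compound = 10 µM single point, 0.25% DMSO | incubation = 48 h compound exposure at 30 °C, humidified | signal = OD615 measurement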
NCF1 inh: p47phox/p22phox peptide binding inhibitors, primary screen, biochemical, uHTS, NADPH oxidase regulatory subunit; 220,000 compounds, 0.53% hits; inhibition, % at 24.7 µM; fluorescence polarization, 2 h; Neutrophil cytosol factor 1 (Homo sapiens), P14598;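 active = inhibition above about 30%, limit read from the data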;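 also: 0% = p47phox with labelled peptide and 100% = labelled peptide alone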
Target sequence (P14598 whole entry, looked up): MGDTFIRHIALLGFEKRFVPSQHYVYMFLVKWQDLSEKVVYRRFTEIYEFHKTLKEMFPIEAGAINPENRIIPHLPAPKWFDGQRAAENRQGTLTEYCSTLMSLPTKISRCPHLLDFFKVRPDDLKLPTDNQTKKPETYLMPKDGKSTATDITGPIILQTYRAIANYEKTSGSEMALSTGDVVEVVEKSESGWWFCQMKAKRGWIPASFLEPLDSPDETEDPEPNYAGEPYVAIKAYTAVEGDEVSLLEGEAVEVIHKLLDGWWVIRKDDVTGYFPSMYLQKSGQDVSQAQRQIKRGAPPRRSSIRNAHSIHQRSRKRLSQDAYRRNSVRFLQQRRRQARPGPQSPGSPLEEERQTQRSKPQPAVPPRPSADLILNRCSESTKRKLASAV
TbHK1 inh: Trypanosoma brucei hexokinase 1 inhibitors, primary screen, biochemical, G6PDH-coupled NADH absorbance, MLSCN library; hexokinase 1 [Trypanosoma brucei]; recombinant TbHK1, G6PDH-coupled NADH A340; inhibition, % at 10 µM; 220,000 compounds, 0.11% hits;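 active = inhibition of 50% or more in the single-dose primary screen; inactive = inhibition below 50%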
Yeast growth inh: growth inhibitors of yeast BB579 in restrictive medium, primary screen, yeast lifespan-shortening project, S. cerevisiae; inhibition, % at 10 µM; 140,000 compounds, 0.51% hits; OD615, 48 h;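 active = inhibition above a set limit, 3 SD over the mean compound inhibition, cut at about 44% in these data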
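Assay system – yeast BB579 (DeaD) · Dosing – single compound dose of 10 µM, 0.25% DMSO final · Detection – OD615 turbidity measurement · Buffer or medium – CSMM-D restrictive synthetic medium containing dextrose (glucose) · Benchmarks – positive control amphotericin B 10 µg/mL · Incubation – 48 h exposure, 30 °C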
Numbers without * were called inactive; / = not tested or not shown; + = active, no number; ! = a repeat was not active.

SMILES	RBBP9 inhibitor	SDO1 yeast rescue	Yeast life ext	NCF1 inh	TbHK1 inh	Yeast growth inh
CCOc1ccc(N(CC(=O)N2CCN(c3ccccc3)CC2)S(=O)(=O)c2c(C)noc2C)cc1	1.1	-0.02	-7.4	42.8*	-8.0	-26.3
Cc1cc(Cl)ccc1C(=O)C1CCCN(C(=O)c2snnc2C)C1 (stereo not drawn)	-3.7	/	/	0.8	-4.7	/
O=C(CN1CCC(n2nnc3cc(F)ccc32)CC1)N1CCCc2ccccc21	-5.6	-0.29	-8.3	-8.1	4.2	-74.5
O=c1[nH]c(Nc2ccccc2)cc2ccccc12	1.7	-0.9	-19.3	-7.7	-3.9	47.5*
Cc1ccccc1Oc1cc(-n2ncc(Cl)c(Cl)c2=O)ncn1	-7.1	-0.56	46.2*	-4.2	8.3	-30.9
Nc1ccc([N+](=O)[O-])cc1C(=O)NNC(=O)c1ccco1	-1.5	/	/	-7.1	-37.7	/
CN1CCN(C2=Nc3ccccc3Oc3ccc(Cl)cc32)CC1	-3.6	-0.05	3.3	38.5*!	-23.0	-60.0
Cc1cccc(OC(=O)n2c(=S)oc3cc(Cl)ccc32)c1	-1.1	-0.67	63.6*	6.6	-0.9	-10.2
C/C(CC(=O)NCc1ccco1)=N\NC(=O)CC#N	-1.5	/	/	-8.6	3.0	/
Cc1nc(SCC(=O)NC(=O)NCCC(C)C)c2c(-c3cccs3)csc2n1	-3.0	-0.76	6.2	-6.7	-1.3	-9.8
C/C(=C/CCC(C)C1CCC2(C)C3CCC4C(C)(C)C(=O)CCC4(C)C3=CCC12C)C(=O)O (stereo not drawn)	/	/	/	-5.2	0.7	/
O=C(CN1CCN(Cc2ccccc2)CC1)Nc1ccccc1-c1ccccc1	-1.4	/	/	2.9	-12.4	/
CCn1c(Sc2nc(C)nc3scc(-c4cccs4)c23)n[nH]c1=O	-0.6	-2.88	-6.6	-12.3	-0.4	99.0*
O=C1OC(NCc2cccnc2)(c2ccc(Cl)cc2)c2ccccc21 (stereo not drawn)	8.0	/	/	2.3	3.4	/
O=C(Nc1cccc(C(F)(F)F)c1)C(Sc1cccc[n+]1[O-])c1ccccc1 (stereo not drawn)	-5.6	0.63	2.8	-11.2	-6.9	58.9*
O=c1c2ccccc2nc2c3ccccc3c(Cl)nn12	-5.4	/	/	-5.3	-11.1	/
COc1ccccc1OCCNC(=O)C1CCCCC1	-1.0	/	/	-12.0	11.1	/
CN1CCN(CC(O)COc2ccc(C34CC5CC(CC(C5)C3)C4)cc2)CC1 (stereo not drawn)	-5.2	/	/	72.7*	-3.8	/
COCCn1c(SCC(=O)N2CCCc3ccccc32)nc2c(c1=O)SC(C)C2 (stereo not drawn)	-7.1	0.37	-10.0	-6.8	-23.9	1.4
Cc1cccc(C)c1NC(=S)N1CCC(N(C)CC2CCCO2)CC1 (stereo not drawn)	-6.8	0.62	-5.5	-6.9	-0.1	-44.6
CCCSc1nc(C)cc(=O)[nH]1	9.5	0.31	-4.2	-7.0	-11.5	-20.2
Cc1[nH]n(-c2ccccc2)c(=O)c1C=Nc1ccc(S(=O)(=O)N=C(N)N)cc1	-5.8	/	/	-14.0	-16.5	/
COc1ccc(/C(O)=C/C(=O)C(=O)Nc2c(C)n(C)n(-c3ccccc3)c2=O)cc1	3.9	0.71	72.6*	-0.4	-32.8	-34.3
CSC1=NSC2=NC(=O)/C(=C/c3coc4ccccc4c3=O)C(=N)N12	-6.9	0.26	8.3	-60.0	-5.6	68.2*
COc1ccccc1-c1c(C)oc2cc(OC(=O)c3ccco3)ccc2c1=O	-5.0	-0.24	32.1*	0.8	-19.2	-20.6
SMILES	RBBP9 inhibitor	SDO1 yeast rescue	Yeast life ext	NCF1 inh	TbHK1 inh	Yeast growth inh
COc1ccccc1NC(=O)N(Cc1ccc2c(c1)OCO2)Cc1nc2ccccc2c(=O)[nH]1	-4.2	-0.45	-8.7	-17.9	-3.1	-58.3
O=C(O)c1cc(-c2ccco2)nc2ccc(Br)cc12	-6.7	0.57	35.7*!	-4.7	-39.0	-29.6
Cn1c(SCC(=O)N2CCCc3ccccc32)nnc1-c1c[nH]c2ccccc12	-5.8	0.91	43.1*	-9.1	3.1	-44.6
Cc1cc(/C=N/N2CCN(C)CC2)c(C)n1-c1ccccc1F	-4.1	/	/	-8.2	0.9	/
CCc1ccc(C2NC(=S)NC3=C2C(=O)N(c2ccccc2OC)C(c2ccc(CC)cc2)N3)cc1 (stereo not drawn)	-9.8	-1.79	-18.3	-8.0	-11.6	52.6*
Cc1cc2nc(C)n3c4ccccc4nc3n2n1	-2.4	-0.53	-15.4	-13.9	-0.3	85.5*
CCCCCCCCC[n+]1cccc2c3ccccc3ccc21	1.5	-2.35	-19.7	18.8	-6.3	30.7
O=C(NCc1cccnc1)c1cc(-c2cccs2)on1	4.3	0.35	-14.2	137.6*	-8.6	-5.2
CC(=C1C(=O)c2ccccc2C1=O)N1CCN(C/C=C/c2ccccc2)CC1	-5.2	0.12	57.3*	-10.8	-13.8	-1.6
O=c1cc(-c2c(F)c(F)c(F)c(F)c2F)oc2c(F)c(F)c(F)c(F)c12	6.1	-1.9	105.9*	-15.0	2.3	-32.0
CCC(CC)C(=O)Nc1c(C)n(C)n(-c2ccccc2)c1=O	-11.9	0.77	57.1*	-6.2	15.6	-4.9
CS(=O)(=O)Oc1ccc(Br)cc1/C=C1/N=C(c2ccco2)OC1=O	-5.4	-0.17	49.4*	-0.3	-5.9	-15.2
Cc1cc(C(=O)NC2Cc3ccccc3C2)c(C)o1	5.5	/	/	0.5	-11.4	/
O=c1cc(-c2ccccc2)[nH]n1-c1nc2ccccc2[nH]1	-9.1	2.13	-25.9	-6.1	-1.7	97.3*
CC(C)OC(=O)CSc1nnc(C2CCCCC2)n1N	-1.3	/	/	3.0	6.4	/
CC(=O)NS(=O)(=O)c1ccc(NC(=O)c2ccc3c(c2)C(=O)N(CCC(C)C)C3=O)cc1	-6.0	-0.31	1.6	59.3*	-0.4	-2.1
N#C/C(C(N)=O)=c1/ccc2c(c1)N1C3=C(CCCC3)CC3CCCCC31N=2 (stereo not drawn)	4.1	-1.71	37.0*	14.8	-1.6	-18.9
COc1cccc2cc(C(C)=O)c(=O)oc12	-0.5	1.23	-22.0	-8.1	-17.2	-23.9
N=C(c1ccc([N+](=O)[O-])cc1)N1CCCCCC1	-3.3	/	/	-9.6	-4.5	/
CSC1=NSC2=NC(=O)/C(=C\c3cccs3)C(=N)N12	-2.5	1.1	42.5*	-17.9	-9.0	-4.8
CC1(C)OC(=O)C(=CNc2cccc(O)c2)C(=O)O1	-2.7	0.45	-6.9	-2.3	-18.0	5.8
O=C(N/N=C/c1cc2c3c(c1O)CCCN3CCC2)c1ccccc1O	2.6	0.21	2.4	21.2	-23.2	62.4*
O=Cc1c(Sc2ccccn2)nc2ccccn2c1=O	2.4	-0.1	/	-1.4	-12.6	-0.2

Source: PubChem
